# According to ChEMBL document CHEMBL1131432, “Side chain methyl substitution in the delta-opioid receptor antagonist TIPP has an important effect on the activity profile” (J Med Chem, 1998):
# How the values were obtained:
# [1] = biological target: Mu-type opioid receptor (Rattus norvegicus, UniProt P33535); assay: Binding affinity towards Opioid receptor mu 1 on rat forebrain membranes by [3H]sufentanil displacement.; parameters: species or system Membrane
# [2] = biological target: Kappa-type opioid receptor (Cavia porcellus, UniProt P41144); assay: Binding affinity towards Opioid receptor kappa 1 on guinea pig cerebellum membranes by [3H]U-69593 displacement.; format: tissue-based, Membrane
# Kappa-type opioid receptor, sequence (P41144 whole entry): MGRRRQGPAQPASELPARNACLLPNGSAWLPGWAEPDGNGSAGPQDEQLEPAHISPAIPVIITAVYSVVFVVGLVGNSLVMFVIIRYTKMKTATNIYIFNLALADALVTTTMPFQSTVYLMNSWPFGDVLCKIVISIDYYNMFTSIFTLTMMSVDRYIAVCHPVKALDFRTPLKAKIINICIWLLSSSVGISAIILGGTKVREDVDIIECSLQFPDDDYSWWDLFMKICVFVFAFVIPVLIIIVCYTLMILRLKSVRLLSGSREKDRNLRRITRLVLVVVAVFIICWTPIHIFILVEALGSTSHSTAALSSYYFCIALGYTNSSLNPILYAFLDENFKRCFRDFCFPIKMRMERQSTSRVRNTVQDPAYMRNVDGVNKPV
# [3] = organism: Cavia porcellus; assay: In vitro agonist activity in electrically stimulated guinea pig ileum.; format: functional
# In short: (§1)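 Isolated guinea pig ileum or mouse vas deferens, electrically stimulated; the read-out is inhibition of contractions. A [Leu5]enkephalin log dose–response curve was run on each preparation and test IC50 values were normalised to it. Antagonist Ke was taken from the IC50 ratio with and without a fixed antagonist concentration; in MVD the δ-antagonism was measured against DPDPE.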
# [4] = organism: Mus musculus; assay: Inhibition of electrically evoked contractions of MVD. In MVD assay, the opioid effect was primarily mediated by delta-receptor; format: functional; in short: as §1
# [5] = organism: Mus musculus; assay: Inhibition of electrically evoked contractions of MVD. In MVD assay, the opioid effect are primarily mediated by delta-receptors.; format: functional
# In short: (§2)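 Mouse vas deferens preparations, electrically stimulated, with inhibition of evoked contractions as the read-out. Each preparation got a [Leu5]enkephalin log dose-response curve as standard, and test IC50 values were normalized against it. Antagonism was tested against the agonist DPDPE. Ke came from the ratio of agonist IC50 with and without a fixed antagonist concentration.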
# [6] = organism: Mus musculus; assay: (§3) Inhibition of electrically evoked contractions of MVD in MVD assay, the opioid effect was primarily mediated by delta-receptor; format: functional; in short: as §1
# [7] = organism: Mus musculus; assay: as §3; format: functional; remark: listed apart in the source
# [8] = organism: Cavia porcellus; assay: In vitro opioid activity tested in bioassay based on inhibition of electrically evoked contractions of the GPI.; format: functional; in short: as §1
# [9] = organism: Mus musculus; assay: Inhibition of electrically evoked contractions of MVD. In MVD assay, the opioid effect is primarily mediated by delta-receptor; format: functional; in short: as §2
# [10] = organism: Mus musculus; assay: as §3; format: functional, organism-based; in short: as §1
# Mu-type opioid receptor, sequence (P33535 whole entry): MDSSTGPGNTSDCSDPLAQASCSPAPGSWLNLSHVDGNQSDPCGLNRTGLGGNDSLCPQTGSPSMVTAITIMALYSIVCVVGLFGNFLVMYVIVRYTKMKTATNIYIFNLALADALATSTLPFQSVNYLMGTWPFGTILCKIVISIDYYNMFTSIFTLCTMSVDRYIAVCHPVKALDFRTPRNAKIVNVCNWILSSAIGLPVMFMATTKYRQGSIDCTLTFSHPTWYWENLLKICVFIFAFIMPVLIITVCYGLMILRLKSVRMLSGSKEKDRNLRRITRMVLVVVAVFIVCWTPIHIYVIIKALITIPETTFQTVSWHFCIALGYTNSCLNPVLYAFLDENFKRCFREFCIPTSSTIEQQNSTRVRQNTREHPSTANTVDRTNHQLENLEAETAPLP
SMILES,Ki [1] [nM],Ki [2] [nM],IC50 [3] [nM],Ke [4] [nM],Ke [5] [nM],Ke [6] [nM],IC25 [7] [nM],IC35 [8] [nM],Ke [9] [nM],IC50 [10] [nM]
N[C@@H](Cc1ccc(O)cc1)C(=O)N1Cc2ccccc2C[C@H]1C(=O)N[C@@H](Cc1ccccc1)C(=O)N[C@@H](Cc1ccccc1)C(=O)O,> 10000,> 10000,> 10000,4.8,–,–,–,–,–,–
NC(=O)[C@H](Cc1ccccc1)NC(=O)[C@@H](Cc1ccccc1)NC(=O)[C@@H]1Cc2ccccc2CN1C(=O)[C@@H](N)Cc1ccc(O)cc1,658,–,> 10000,125,–,–,–,–,–,–
C[C@@H](c1ccc(O)cc1)[C@H](N)C(=O)N1Cc2ccccc2C[C@H]1C(=O)N[C@@H](Cc1ccccc1)C(=O)N[C@@H](Cc1ccccc1)C(N)=O,352,> 10000,> 10000,–,102,–,–,–,–,–
C[C@H](c1ccc(O)cc1)[C@@H](N)C(=O)N1Cc2ccccc2C[C@H]1C(=O)N[C@@H](Cc1ccccc1)C(=O)N[C@@H](Cc1ccccc1)C(N)=O,1600,1180,> 10000,–,–,1020,–,–,–,–
C[C@@H](c1ccccc1)[C@H](NC(=O)[C@H](Cc1ccccc1)NC(=O)[C@@H]1Cc2ccccc2CN1C(=O)[C@@H](N)Cc1ccc(O)cc1)C(N)=O,47,1280,636,5.36,–,–,–,–,–,–
C[C@@H](c1ccccc1)[C@H](NC(=O)[C@@H]1Cc2ccccc2CN1C(=O)[C@@H](N)Cc1ccc(O)cc1)C(=O)N[C@@H](Cc1ccccc1)C(N)=O,973,3400,5520,18.2,–,–,–,–,–,–
C[C@H](c1ccccc1)[C@@H](NC(=O)[C@@H]1Cc2ccccc2CN1C(=O)[C@@H](N)Cc1ccc(O)cc1)C(=O)N[C@@H](Cc1ccccc1)C(=O)O,> 10000,> 10000,> 10000,0.192,–,–,–,–,–,–
C[C@H](c1ccccc1)[C@H](NC(=O)[C@@H]1Cc2ccccc2CN1C(=O)[C@@H](N)Cc1ccc(O)cc1)C(=O)N[C@@H](Cc1ccccc1)C(N)=O,149,4320,5080,–,–,7.24,–,–,–,–
C[C@H](c1ccc(O)cc1)[C@H](N)C(=O)N1Cc2ccccc2C[C@H]1C(=O)N[C@@H](Cc1ccccc1)C(=O)N[C@@H](Cc1ccccc1)C(N)=O,284,> 10000,1210,–,–,–,1030,–,–,–
C[C@@H](c1ccccc1)[C@@H](NC(=O)[C@H](Cc1ccccc1)NC(=O)[C@@H]1Cc2ccccc2CN1C(=O)[C@@H](N)Cc1ccc(O)cc1)C(N)=O,> 10000,2840,4510,–,–,27.7,–,–,–,–
C[C@H](c1ccccc1)[C@@H](NC(=O)[C@H](Cc1ccccc1)NC(=O)[C@@H]1Cc2ccccc2CN1C(=O)[C@@H](N)Cc1ccc(O)cc1)C(N)=O,498,766,–,–,–,20.5,–,1710,–,–
NC(=O)[C@H](Cc1ccccc1)NC(=O)[C@H](Cc1ccccc1)NC(=O)[C@@H]1Cc2ccccc2CN1C(=O)[C@@H](N)Cc1ccc(O)cc1,178,838,–,–,–,–,–,–,18,–
"N[C@@H](Cc1ccc(O)cc1)C(=O)N1Cc2ccccc2C[C@H]1C(=O)NC(Cc1ccccc1)C(=O)N[C@@H](Cc1ccccc1)C(=O)O (single isomer, unassigned)",4000,–,–,–,–,–,–,–,–,–
"C[C@@H](c1ccccc1)C(NC(=O)[C@@H]1Cc2ccccc2CN1C(=O)[C@@H](N)Cc1ccc(O)cc1)C(=O)N[C@@H](Cc1ccccc1)C(N)=O (single isomer, unassigned)",84,1190,127,–,–,–,–,–,–,–
"C[C@H](c1ccccc1)C(NC(=O)[C@@H]1Cc2ccccc2CN1C(=O)[C@@H](N)Cc1ccc(O)cc1)C(=O)N[C@@H](Cc1ccccc1)C(N)=O (single isomer, unassigned)",> 10000,442,> 10000,–,–,54.4,–,–,–,–
"C[C@@H](c1ccc(O)cc1)C(N)C(=O)N1Cc2ccccc2C[C@H]1C(=O)N[C@@H](Cc1ccccc1)C(=O)N[C@@H](Cc1ccccc1)C(N)=O (single isomer, unassigned)",> 10000,2510,> 10000,–,–,317,–,–,–,–
"C[C@H](c1ccccc1)C(NC(=O)[C@H](Cc1ccccc1)NC(=O)[C@@H]1Cc2ccccc2CN1C(=O)[C@@H](N)Cc1ccc(O)cc1)C(N)=O (single isomer, unassigned)",2020,253,2740,–,–,5.37,–,–,–,–
"C[C@H]1c2ccccc2CN(C(=O)C(N)Cc2ccc(O)cc2)[C@H]1C(=O)N[C@@H](Cc1ccccc1)C(=O)N[C@@H](Cc1ccccc1)C(=O)O (single isomer, unassigned)",> 10000,> 10000,> 10000,1.61,–,–,–,–,–,–
"CC1c2ccccc2CN(C(=O)C(N)Cc2ccc(O)cc2)[C@@H]1C(=O)N[C@@H](Cc1ccccc1)C(=O)N[C@@H](Cc1ccccc1)C(=O)O (single isomer, unassigned)",> 10000,> 10000,> 10000,2.09,–,–,–,–,–,–
"NC(=O)[C@H](Cc1ccccc1)NC(=O)[C@H](Cc1ccccc1)NC(=O)C1Cc2ccccc2CN1C(=O)[C@@H](N)Cc1ccc(O)cc1 (single isomer, unassigned)",7.3,–,37.1,–,–,–,–,–,–,454
"C[C@@H]1c2ccccc2CN(C(=O)[C@@H](N)Cc2ccc(O)cc2)C1C(=O)N[C@@H](Cc1ccccc1)C(=O)N[C@@H](Cc1ccccc1)C(=O)O (single isomer, unassigned; 15)",> 10000,> 10000,> 10000,–,–,1560,–,–,–,–
"C[C@@H]1c2ccccc2CN(C(=O)[C@@H](N)Cc2ccc(O)cc2)C1C(=O)N[C@@H](Cc1ccccc1)C(=O)N[C@@H](Cc1ccccc1)C(=O)O (single isomer, unassigned; 16)",> 10000,> 10000,> 10000,–,–,401,–,–,–,–
